Data: ChEMBL document CHEMBL1132724 (J Med Chem, 1999)
pIC50, pKi: −log10 of the molar value.

Tests used:
[1] = target: T1, Kappa-type opioid receptor (Cavia porcellus, UniProt P41144); assay: Binding affinity towards Opioid receptor kappa 1 by the displacement of [3H]U-69593 radioligand in guinea pig brain membranes; type: cell membranes, Membrane
Method in brief: (§1)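 Guinea pig brain membranes prepared daily, homogenized in ice-cold 10 mM Tris-HCl pH 7.0, centrifuged twice at 30000g. [3H]U69,593 2.0 nM, 2 h at 25 °C in 50 mM Tris-HCl pH 7.4 with 1 μg/mL captopril and protease inhibitors. Nonspecific binding: 1 μM U69,593. 10 drug concentrations, run twice. Ki from IC50 by Cheng-Prusoff.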

[2] = target: T2, Delta-type opioid receptor (Rattus norvegicus, UniProt P33533); assay: Binding affinity towards Opioid receptor delta 1 by the displacement of [3H]DADLE radioligand in rat brain membranes; type: cell membranes
Method in brief: (§2)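 Rat brain membranes prepared daily, homogenized in ice-cold 10 mM Tris-HCl pH 7.0, centrifuged twice at 30000g. [3H]DADLE 2.0 nM, 2 h at 25 °C in 50 mM Tris-HCl pH 7.4 with 100 mM choline chloride, 3 mM MnCl2, 100 nM DAMGO to block mu sites, protease inhibitors. Nonspecific binding: 20 μM levallorphan. 10 drug concentrations, run twice. Ki from IC50 by Cheng-Prusoff.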

[3] = target: T1, Kappa-type opioid receptor; assay: Ability to inhibit GTP-gamma-S binding to Opioid receptor kappa 1 of guinea pig caudate
Method in brief: (§3)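 Antagonism of agonist-stimulated [35S]GTP-γ-S (0.05-0.1 nM) binding in guinea pig caudate membranes (10 μg). Buffer: 59 mM Tris pH 7.7, 100 mM NaCl, 1 mM EDTA, 1 mM DTT, 100 μM GDP, 0.1% BSA. Agonist 500 nM or 10 μM (DAMGO for mu, U69,593 for kappa), ≥10 antagonist concentrations, 4 h. Filtration and scintillation counting. Nonspecific binding: 10 μM GTP-γ-S. Triplicate, ≥3 experiments. Ki by curve fitting.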

Mus musculus [4] = species on record: Mus musculus; assay: (§4) Agonistic activity in Mouse Vas Deferens; type: functional, organism-based
Method in brief: (§5)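 Electrically stimulated (0.1 Hz, 0.4-ms pulses, 2-ms for MVD) guinea pig ileum myenteric plexus strips (male Hartley) or vas deferens (male ICR mice) in 37 °C oxygenated Krebs (Mg-free for MVD). […] Tissues checked against an initial DPDPE or PL-017 curve. Mean of 2-4 tissues.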

Mu-type opioid receptor [5] = target: Mu-type opioid receptor (Cavia porcellus, UniProt P97266); assay: Ability to inhibit GTP-gamma-S binding to Opioid receptor mu 1 of guinea pig caudate.; method in brief: as §3
Mu-type opioid receptor [6] = target: T3, Mu-type opioid receptor (Rattus norvegicus, UniProt P33535); assay: Binding affinity towards Opioid receptor mu 1 by the displacement of [3H]DAMGO radioligand in rat brain membranes; type: cell membranes
Method in brief: (§6)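 Rat brain membranes prepared daily, homogenized in ice-cold 10 mM Tris-HCl pH 7.0, centrifuged twice at 30000g. [3H]DAMGO 2.0 nM, 2 h at 25 °C in 50 mM Tris-HCl pH 7.4 with protease inhibitors. Nonspecific binding: 20 μM levallorphan. 10 drug concentrations, run twice. IC50 converted to Ki by Cheng-Prusoff.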

Cavia porcellus [7] = species on record: Cavia porcellus; assay: (§7) Agonistic activity in Guinea Pig Ileum; type: functional, organism-based; method in brief: as §5
[8] = target: T1, Kappa-type opioid receptor; assay: Ability to displace [3H]U-69593 radioligand from Opioid receptor kappa 1; method in brief: as §1
[9] = target: T2, Delta-type opioid receptor; assay: Ability to displace [3H]DADLE radioligand from Opioid receptor delta 1; method in brief: as §2
Mu-type opioid receptor [10] = target: T3, Mu-type opioid receptor; assay: Ability to displace [3H]DAMGO radioligand from Opioid receptor mu 1; method in brief: as §6
[11] = target: Opioid receptors; mu & delta (Homo sapiens) (UniProt P41143+P35372); assay: Selectivity Ratio of Ki of Mu receptor/ Ki of Delta receptor; type: protein assay
[12] = target: Opioid receptors; delta & kappa (Homo sapiens) (UniProt P41145+P41143); assay: Selectivity Ratio of Ki of Kappa receptor/ Ki of Delta receptor; type: protein assay
Cavia porcellus [13] = species on record: Cavia porcellus; assay: as §7; type: functional; method in brief: as §5
Mus musculus [14] = species on record: Mus musculus; assay: as §4; type: functional; method in brief: as §5
[15] = target: T1, Kappa-type opioid receptor; assay: Ability to inhibit GTP-gamma-S binding to Opioid receptor kappa 1 of guinea pig caudate.
Method in brief: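 Guinea pig caudate membranes (10 μg) incubated 4 h with 0.05-0.1 nM [35S]GTP-γ-S in Tris buffer pH 7.7 with NaCl, MgCl2, EDTA, DTT, 100 µM GDP, 0.1% BSA. κ agonist U69,593 (500 nM or 10 μM) antagonised by ≥10 antagonist concentrations.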

T3 sequence (P33535 whole entry): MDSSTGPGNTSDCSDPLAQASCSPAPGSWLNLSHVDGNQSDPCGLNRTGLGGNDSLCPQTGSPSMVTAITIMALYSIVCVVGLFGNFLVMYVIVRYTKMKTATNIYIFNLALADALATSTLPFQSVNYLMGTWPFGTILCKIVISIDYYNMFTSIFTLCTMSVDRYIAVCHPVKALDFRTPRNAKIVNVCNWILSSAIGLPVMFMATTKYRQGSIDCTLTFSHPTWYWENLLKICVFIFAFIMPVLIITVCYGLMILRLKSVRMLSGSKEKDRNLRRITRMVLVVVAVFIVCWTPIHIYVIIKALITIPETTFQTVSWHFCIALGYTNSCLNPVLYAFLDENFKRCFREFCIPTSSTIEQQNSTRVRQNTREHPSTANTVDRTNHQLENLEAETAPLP
Chain of Opioid receptors; delta & kappa (Homo sapiens) (P41143 whole entry, looked up): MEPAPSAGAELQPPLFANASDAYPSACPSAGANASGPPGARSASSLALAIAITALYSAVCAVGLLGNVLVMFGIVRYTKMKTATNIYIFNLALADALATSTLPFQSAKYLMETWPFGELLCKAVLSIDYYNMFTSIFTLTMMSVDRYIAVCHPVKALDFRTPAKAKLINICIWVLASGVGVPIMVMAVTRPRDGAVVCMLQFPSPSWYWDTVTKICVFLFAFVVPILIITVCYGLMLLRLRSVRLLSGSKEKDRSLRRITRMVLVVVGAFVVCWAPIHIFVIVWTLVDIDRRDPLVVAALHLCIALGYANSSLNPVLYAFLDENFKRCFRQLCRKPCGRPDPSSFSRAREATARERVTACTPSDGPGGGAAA
Chain of Opioid receptors; delta & kappa (Homo sapiens) (P41145 whole entry, looked up): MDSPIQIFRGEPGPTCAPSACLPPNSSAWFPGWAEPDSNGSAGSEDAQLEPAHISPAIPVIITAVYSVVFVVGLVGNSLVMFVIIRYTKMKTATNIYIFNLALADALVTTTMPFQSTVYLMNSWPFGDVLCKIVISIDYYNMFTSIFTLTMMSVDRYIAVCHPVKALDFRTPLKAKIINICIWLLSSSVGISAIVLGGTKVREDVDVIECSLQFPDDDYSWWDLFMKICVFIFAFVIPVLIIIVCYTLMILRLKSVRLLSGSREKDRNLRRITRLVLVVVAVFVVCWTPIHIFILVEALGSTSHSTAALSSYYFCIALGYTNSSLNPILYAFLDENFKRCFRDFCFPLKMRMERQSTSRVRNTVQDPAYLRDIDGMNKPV
T1 sequence (P41144 whole entry): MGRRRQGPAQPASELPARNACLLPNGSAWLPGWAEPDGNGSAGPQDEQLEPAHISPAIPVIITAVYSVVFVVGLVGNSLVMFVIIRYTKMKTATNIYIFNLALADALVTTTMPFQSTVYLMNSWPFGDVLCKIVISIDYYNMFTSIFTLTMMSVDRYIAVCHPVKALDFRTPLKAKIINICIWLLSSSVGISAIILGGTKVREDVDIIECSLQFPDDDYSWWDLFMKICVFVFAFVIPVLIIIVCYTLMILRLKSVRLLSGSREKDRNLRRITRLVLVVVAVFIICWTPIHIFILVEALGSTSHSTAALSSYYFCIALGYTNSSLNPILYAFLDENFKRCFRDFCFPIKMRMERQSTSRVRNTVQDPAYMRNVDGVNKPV
T2 sequence (P33533 whole entry): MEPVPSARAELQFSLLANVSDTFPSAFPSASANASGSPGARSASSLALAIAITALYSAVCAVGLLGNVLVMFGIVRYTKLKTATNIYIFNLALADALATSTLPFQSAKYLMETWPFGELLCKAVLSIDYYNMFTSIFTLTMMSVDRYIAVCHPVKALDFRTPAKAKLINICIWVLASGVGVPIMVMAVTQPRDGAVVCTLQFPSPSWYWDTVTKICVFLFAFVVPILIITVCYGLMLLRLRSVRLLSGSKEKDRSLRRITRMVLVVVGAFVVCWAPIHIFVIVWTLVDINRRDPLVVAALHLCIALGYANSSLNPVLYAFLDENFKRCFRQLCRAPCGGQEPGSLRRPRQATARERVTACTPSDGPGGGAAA
Chain of Opioid receptors; mu & delta (Homo sapiens) (P35372 whole entry, looked up): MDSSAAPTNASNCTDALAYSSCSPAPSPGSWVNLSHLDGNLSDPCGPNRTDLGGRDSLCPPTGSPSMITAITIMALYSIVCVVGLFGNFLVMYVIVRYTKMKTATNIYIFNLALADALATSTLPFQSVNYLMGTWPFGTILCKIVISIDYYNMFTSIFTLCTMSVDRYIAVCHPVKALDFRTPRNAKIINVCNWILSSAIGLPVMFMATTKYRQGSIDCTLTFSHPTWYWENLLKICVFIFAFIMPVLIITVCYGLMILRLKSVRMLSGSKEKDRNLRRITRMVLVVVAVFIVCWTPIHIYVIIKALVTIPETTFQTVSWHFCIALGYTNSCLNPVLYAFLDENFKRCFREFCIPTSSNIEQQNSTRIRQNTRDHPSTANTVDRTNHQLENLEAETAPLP
Chain of Opioid receptors; mu & delta (Homo sapiens) (P41143 whole entry, looked up): as the sequence (P41143 whole entry, looked up) above
Chain of Mu-type opioid receptor (Cavia porcellus, UniProt P97266) (P97266 whole entry): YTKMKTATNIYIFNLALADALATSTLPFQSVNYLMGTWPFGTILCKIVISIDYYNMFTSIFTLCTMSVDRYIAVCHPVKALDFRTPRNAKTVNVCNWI

| Structure (SMILES) | pKi [8] | pKi [9] | pKi (Mu-type opioid receptor [10]) | Selectivity ratio [11] | Selectivity ratio [12] | also measured |
| --- | --- | --- | --- | --- | --- | --- |
| COc1ccc2c(c1O)[C@]13CCN(CC4CC4)[C@H](C2)[C@@H]1Cc1c([nH]c2ccccc12)C3 | – | – | – | – | – | pKi [1]: 5.10; pKi [2]: 8.15; pKi [3]: < 5.90; pIC50 (Mus musculus [4]): 6.73; pKi (Mu-type opioid receptor [5]): < 5.90; pKi (Mu-type opioid receptor [6]): 4.88; pIC50 (Cavia porcellus [7]): 6.27 |
| COc1ccc2c(c1O)[C@]13CCN(C)[C@H](C2)[C@]1(O)Cc1c([nH]c2ccccc12)C3 | < 5.17 | 6.66 | 5.55 | 13 | 31 | – |
| COc1ccc2c(c1O)[C@]13CCN(C)[C@H](C2)[C@@H]1Cc1c([nH]c2ccccc12)C3 | < 5.17 | 7.03 | 5.55 | 30 | 72 | – |
| CCN1CC[C@]23Cc4[nH]c5ccccc5c4C[C@@]2(O)[C@H]1Cc1ccc(OC)c(O)c13 | < 5.28 | 6.16 | 6.10 | – | 8 | – |
| COc1ccc2c(c1O)[C@]13CCN(CC4CC4)[C@H](C2)[C@]1(O)Cc1c([nH]c2ccccc12)C3 | 5.50 | 7.66 | 5.73 | 85 | 145 | – |
| Oc1ccc2c3c1O[C@H]1c4[nH]c5ccccc5c4C[C@@]4(O)[C@@H](C2)N(CC2CC2)CC[C@]314 [NALTRINDOLE] | – | […] | – | – | – | Inhibition (Cavia porcellus [13]): <20%; Inhibition (Mus musculus [14]): <20%; pKi [15]: 8.05; pKi (Mu-type opioid receptor [5]): 8.49 |
| C=CCN1C[C@H](C)N([C@H](c2ccc(C(=O)N(CC)CC)cc2)c2cccc(OC)c2)C[C@H]1C [SNC-80] | – | – | – | – | – | pIC50 (Mus musculus [4]): 8.56; pIC50 (Cavia porcellus [7]): 5.26 |
| CCN1CC[C@]23Cc4[nH]c5ccccc5c4C[C@H]2[C@H]1Cc1ccc(OC)c(O)c13 | 5.44 | 6.29 | 5.87 | 3 | 7 | – |
